The values that follow come from PubChem BioAssay.

The structures appear in SMILES notation. The source made the active and inactive calls.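 The calls were made as follows, unless noted: active = viability at or under a set limit in both replicates, limit being median viability minus 3 SD (cut at about 48% in these data, passing the limit was not always enough); inconclusive = at or under the limit in just one replicate; inactive = at or above the limit in both replicates.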

Assay [1] can be described thus: reduced viability of SK-BR-3 breast cancer cells – cell-based, 24 h, human, pilot screen (AID 572;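 active = viability at or below 10% of carrier control in both of two separate runs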;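 also: compound exposure lasted between 18 and 24 h rather than exactly 24 h; 100% = carrier-treated control wells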). Particulars: SK-BR-3 viability, CellTiter-Glo luminescence, at 10 µM, stronger effect = lower value. In general terms: ATP-based viability assays read luminescence as a measure of living cells.
Assay [2] can be described thus: HUVEC growth inhibition – cell-based, human, primary screen (AID 575;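 active = viability at or below 30% in both replicate assays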;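 also: 100% = median of untreated cell wells with 0.1% DMSO on each plate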). The following applies: HUVEC proliferation, CellTiter-Glo luminescence, 72 h; at 10 µM; stronger effect = lower value. Put shortly:
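Assay system: Primary human umbilical vein endothelial cells | Quantity: 1250 cells per well | Medium: Supplemented EBM, 2% fetal bovine serum | Detection: CellTiter-Glo luminescence measuring cellular ATP | Read-out: % viability vs DMSO wells | Plate: Collagen-coated 384-well format | Times: 72 h exposure, 37 °C, 5% CO2, 30 min RT equilibration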

The nature of assay [3]: H69AR cell proliferation blockers – human, duplicate replicates, primary screen (AID 580).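 Also: 100% = mean luminescence of untreated wells and 0% = no signal.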 The following applies: H69AR lung tumor cells viability, ATP luminescence, 72 h; at 10 µM; stronger effect = lower value.
Assay [4] in a line: MRP1 drug-resistance reversers in H69AR cells – cell-based, doxorubicin co-treatment, pilot screen (AID 601;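 active = viability loss from added drug above about 55%, and viability with drug at most 40%, in both replicates, limit read from the data, passing the limit was not always enough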). Particulars: CellTiter-Glo, 72 h, at 10 µM; for differential viability (reversal): stronger effect = higher value.
Assay [5] can be described thus: yeast transport mutant growth inhibition pilot in 384-well plates, post-Golgi transport modulator project (AID 636; in the data active = inhibition above about 31%). The following applies: absorbance 615 nm, about 18 h, stronger effect = higher value.
A short description of assay [6]: growth suppression of yeast trafficking mutant, preliminary HTS, modulators of trafficking downstream of Golgi apparatus project, 1536-format plate, OD 615 nm (AID 637; in the data active = inhibition above about 30%). Particulars: yeast transport mutant growth, absorbance 615 nm, 18 h; stronger effect = higher value.
Setting [7] is: H69AR cells + 2 uM doxorubicin, measured here: viability with 2 uM doxorubicin, stronger effect = lower value.
[8] abbreviates: H69AR cells, compound alone cytotoxicity.

As usually defined, the viability is a read-out of living cells in per cent, often relative to untreated cells. By inhibition is commonly meant the change of the read-out against control, counted positive when it falls. For `COC(=O)CCC(=O)Nc1ccc(S(=O)(=O)N2CCCCCC2)cc1`, the viability in assay [1] is 103% (inactive); in assay [2], 99.2% (inactive); in assay [3], 100% (inactive); in assay [4] (setting [7]), 98.8%; in assay [4] (setting [8]), 100%. In addition, the differential viability (reversal) in assay [4] (H69AR cells + 2 uM doxorubicin) was 1.32% (inactive). The inhibition is -1.69% (inactive) in assay [5] and 1.15% (inactive) in assay [6].
For the compound `Cc1cccc2c(=O)oc(-c3ccc4c(c3)C(=O)N(CC3CCCO3)C4=O)nc12` (stereo unspecified), the viability in assay [1] is 95% (inactive); in assay [2], 101% (inactive); in assay [3], 98.7% (inactive); in assay [4] (setting [7]), 92.8%; in assay [4] (setting [8]), 98.7%. Further, in assay [4] (H69AR cells + 2 uM doxorubicin), the differential viability (reversal) was 5.85% (inactive). Further, the values for the inhibition in assay [5] and in assay [6] were -4.25% (inactive) and 6.77% (inactive), respectively.
Take `Cc1nnc(SCCCn2c(N3CCCCC3)nc3c2c(=O)[nH]c(=O)n3C)s1`: the viability in assay [1] was 104% (inactive); in assay [2] it was 92% (inactive); in assay [3], 97.4% (inactive); in assay [4] (setting [7]) it was 87.1%; in assay [4] (setting [8]) it was 97.4%. For the same compound, the differential viability (reversal) in assay [4] (H69AR cells + 2 uM doxorubicin) was 10.2% (inactive). The inhibition in assay [5] was -6.03% (inactive); in assay [6] it was 4% (inactive).
Consider `COc1ccc(-c2nnc(SCc3nnc(-c4ccc(Cl)cc4)o3)n2-c2ccccc2)cc1`, for which the viability in assay [1] was 73% (inactive); in assay [2] it was 55.6% (inactive); in assay [3], 84.3% (inactive); in assay [4] (setting [7]), 80%; in assay [4] (setting [8]), 84.3%. For the same compound, the differential viability (reversal) in assay [4] (H69AR cells + 2 uM doxorubicin) was 4.27% (inactive). Also, the inhibition in assay [5] was -2.27% (inactive); in assay [6] it was 15.4% (inactive).
Consider `CCCCN1C(=O)C2C(C(=O)Nc3cccc(OC)c3)C3C=CC2(O3)C1C(=O)NC1CCCCC1C` (stereo unspecified), for which the viability in assay [1] was 101% (inactive); in assay [2] it was 82.7% (inactive); in assay [3], 82.1% (inactive); in assay [4] (setting [7]), 78.2%; in assay [4] (setting [8]), 82.1%. Further, in assay [4] (H69AR cells + 2 uM doxorubicin), the differential viability (reversal) was 3.86% (inactive). The inhibition in assay [5] is -2.86% (inactive); in assay [6], -3.11% (inactive).
Turning to `COc1ccc(-c2nc3cc(NC(=O)Cc4ccc(OC)c(OC)c4)ccc3o2)cc1`, the viability in assay [1] was 90.5% (inactive); in assay [2], 54.8% (inactive); in assay [3] it was 94.4% (inactive); in assay [4] (setting [7]), 90.7%; in assay [4] (setting [8]), 94.4%. The differential viability (reversal) in assay [4] (H69AR cells + 2 uM doxorubicin) was 3.68% (inactive). Also, the inhibition in assay [5] was 0.67% (inactive); in assay [6], 2.58% (inactive).
On to `O=C(NC(=O)c1ccc(Cl)cc1)Nc1cc(N2CCCCC2)ncn1`, for which the viability in assay [1] was 85% (inactive); in assay [2], 93.9% (inactive); in assay [3], 91.1% (inactive); in assay [4] (setting [7]), 93%; in assay [4] (setting [8]), 91.1%. Besides, the differential viability (reversal) in assay [4] (H69AR cells + 2 uM doxorubicin) is -1.91% (inactive). Also, the inhibition in assay [5] is -7.4% (inactive); in assay [6], 3.87% (inactive).
Consider `Cc1csc(NC(=O)c2cccs2)n1`, for which the viability in assay [1] was 119% (inactive); in assay [2] it was 93.9% (inactive); in assay [3], 89.7% (inactive); in assay [4] (setting [7]), 85.8%; in assay [4] (setting [8]), 89.7%. In assay [4] (H69AR cells + 2 uM doxorubicin), the differential viability (reversal) was 3.83% (inactive). Besides, the inhibition is -1.43% (inactive) in assay [5] and 1.48% (inactive) in assay [6].
As for `COc1ccc(S(=O)(=O)NCCCN2CCOCC2)c2ccccc12`, the viability is 102% (inactive) in assay [1]; 101% (inactive) in assay [2]; 86.8% (inactive) in assay [3]; 81.1% in assay [4] (setting [7]); 86.8% in assay [4] (setting [8]). For the same compound, the differential viability (reversal) in assay [4] (H69AR cells + 2 uM doxorubicin) is 5.68% (inactive). Besides, the values for the inhibition in assay [5] and in assay [6] were -6.53% (inactive) and -0.18% (inactive), respectively.
As to `CCOC(=O)c1[nH]c2cc(OC)c(OC)cc2c1NC(=O)C(C)N1CCN(Cc2ccccc2)CC1` (stereo unspecified), the viability in assay [1] is 73% (inactive); in assay [2], 51.3% (inactive); in assay [3] it was 59.2% (inactive); in assay [4] (setting [7]), 66.1%; in assay [4] (setting [8]), 59.2%. In addition, the differential viability (reversal) in assay [4] (H69AR cells + 2 uM doxorubicin) is -6.81% (inactive). Besides, the inhibition in assay [5] was -4.59% (inactive); in assay [6], -5.09% (inactive).
Turning to `O=C(NCC(=O)N(c1cccnc1)C(C(=O)NC1CCCCC1)c1cccnc1)c1ccco1` (stereo unspecified), the viability is 111% (inactive) in assay [1]; 113% (inactive) in assay [2]; 109% (inactive) in assay [3]; 99.9% in assay [4] (setting [7]); 109% in assay [4] (setting [8]). Also, in assay [4] (H69AR cells + 2 uM doxorubicin), the differential viability (reversal) was 9.06% (inactive). Moreover, the inhibition in assay [5] was -3.07% (inactive); in assay [6], 4.91% (inactive).
Take `CC(C)n1c(NCc2c[nH]c3ccccc23)nc2ccccc21`: the viability in assay [1] was 91% (inactive); in assay [2] it was 79.6% (inactive); in assay [3] it was 74.8% (inactive); in assay [4] (setting [7]), 78.4%; in assay [4] (setting [8]) it was 74.8%. For the same compound, the differential viability (reversal) in assay [4] (H69AR cells + 2 uM doxorubicin) was -3.61% (inactive). Besides, the inhibition in assay [5] was -9.45% (inactive); in assay [6] it was -5.16% (inactive).
